Results reported in ChEMBL document CHEMBL4270565, “Design, synthesis and antimicrobial evaluation of propylene-tethered ciprofloxacin-isatin hybrids” (Eur J Med Chem, 2018).
Converted amounts (≈) assume the structure as drawn.

Key:
[1] = system: Escherichia coli; experiment: Antibacterial activity against extended-spectrum beta-lactamase harboring Escherichia coli ATCC 35218 after 18 to 24 hrs by two-fold serial dilution method; type: functional
In short: (§1)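 Agar two-fold serial dilution in Mueller-Hinton agar. Strains came from the Chinese Center for Disease Control and Prevention. Compounds were dissolved in 0.1 N NaOH and water, then diluted in melted agar to final levels stepping down from 128. Plates were inoculated with bacterial cfu and incubated at 35 C for 18–24 h. MIC is the lowest concentration giving 90% growth inhibition.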

[2] = system: Providencia rettgeri; experiment: Antibacterial activity against Providencia rettgeri ATCC 31052 after 18 to 24 hrs by two-fold serial dilution method; type: functional
In short: (§2)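 Agar two-fold dilution MIC. Compounds were dissolved in 0.1 N NaOH and water, then serially diluted in melted Mueller-Hinton agar, with top concentrations starting at 128. Plates were inoculated at about 10 cfu and incubated at 35 °C for 18–24 h. MIC was taken as the lowest concentration giving 90% inhibition of growth.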

[3] = system: Proteus vulgaris; experiment: Antibacterial activity against Proteus vulgaris ATCC 29905 after 18 to 24 hrs by two-fold serial dilution method; type: functional; in short: as §2
[4] = system: Klebsiella pneumoniae; experiment: Antibacterial activity against extended-spectrum beta-lactamase deficient Klebsiella pneumoniae 15-2 after 18 to 24 hrs by two-fold serial dilution method; type: functional; in short: as §2
[5] = system: Staphylococcus aureus; experiment: Antibacterial activity against methicillin-resistant Staphylococcus aureus ATCC 33591 after 18 to 24 hrs by two-fold serial dilution method; type: functional; in short: as §1
[6] = system: Citrobacter freundii; experiment: Antibacterial activity against extended-spectrum beta-lactamase harboring Citrobacter freundii ATCC 43864 after 18 to 24 hrs by two-fold serial dilution method; type: functional; in short: as §1
[7] = system: Staphylococcus epidermidis; experiment: Antibacterial activity against methicillin-sensitive Staphylococcus epidermidis ATCC 12228 after 18 to 24 hrs by two-fold serial dilution method; type: functional; in short: as §2
[8] = system: Enterobacter cloacae; experiment: Antibacterial activity against Enterobacter cloacae ATCC 43560 after 18 to 24 hrs by two-fold serial dilution method; type: functional
[9] = system: Enterococcus faecium; experiment: Antibacterial activity against Enterococcus faecium 13-7 after 18 to 24 hrs by two-fold serial dilution method; type: functional; in short: as §2
[10] = system: Mycobacterium tuberculosis; experiment: Antimycobacterial activity against Mycobacterium tuberculosis H37Rv after 7 days; type: functional; conditions: 168 h
In short: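 Rapid direct susceptibility test in 48-well plates. Two-fold dilutions of compound from DMSO stocks were mixed with an equal volume of bacterial suspension. Medium-only wells served as growth controls and water-only wells as no-growth controls. Plates were sealed and held at 37 C in a humid box, and controls were checked at 3 days. MIC (90% growth inhibition) was read visually by high-magnification observation of the cells and re-read at 7 days.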

[11] = system: Staphylococcus epidermidis; experiment: Antibacterial activity against methicillin-resistant Staphylococcus epidermidis 13-3 after 18 to 24 hrs by two-fold serial dilution method; type: functional; in short: as §1
[12] = system: Enterococcus faecium; experiment: Antibacterial activity against Enterococcus faecium ATCC 700221 after 18 to 24 hrs by two-fold serial dilution method; type: functional; in short: as §2
[13] = system: Serratia marcescens; experiment: Antibacterial activity against Serratia marcescens ATCC 21074 after 18 to 24 hrs by two-fold serial dilution method; type: functional; in short: as §2
[14] = system: Staphylococcus aureus; experiment: Antibacterial activity against methicillin-sensitive Staphylococcus aureus ATCC 29213 after 18 to 24 hrs by two-fold serial dilution method; type: functional; in short: as §1
[15] = system: Enterococcus faecalis; experiment: Antibacterial activity against Enterococcus faecalis ATCC 51299 after 18 to 24 hrs by two-fold serial dilution method; type: functional; in short: as §2
[16] = system: Pseudomonas aeruginosa; experiment: Antibacterial activity against Pseudomonas aeruginosa ATCC 27853 after 18 to 24 hrs by two-fold serial dilution method; type: functional; in short: as §2
[17] = system: Escherichia coli; experiment: Antibacterial activity against extended-spectrum beta-lactamase deficient Escherichia coli ATCC 25922 after 18 to 24 hrs by two-fold serial dilution method; type: functional; in short: as §2
[18] = system: Klebsiella pneumoniae; experiment: Antibacterial activity against extended-spectrum beta-lactamase harboring Klebsiella pneumoniae ATCC 700603 after 18 to 24 hrs by two-fold serial dilution method; type: functional; in short: as §1
[19] = Cytotoxicity against African green monkey Vero cells assessed as reduction in cell viability after 72 hrs by MTT assay; type: cell-based; conditions: chlorocebus sabaeus
In short: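 VERO cells were kept in MEM with Earle's salts and 10% FBS at 37 °C, 5% CO2. They were seeded in 96-well plates and allowed to recover for 24 h. Cells were then exposed to compounds in DMSO over a series from 1000 down to 4 for 72 h. Viability was read by MTT, and CC50 was calculated by Bliss analysis.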

[20] = system: Enterococcus faecalis; experiment: Antibacterial activity against Enterococcus faecalis ATCC 29212 after 18 to 24 hrs by two-fold serial dilution method; type: functional; in short: as §2
[21] = system: Morganella morganii; experiment: Antibacterial activity against Morganella morganii ATCC 25830 after 18 to 24 hrs by two-fold serial dilution method; type: functional; in short: as §2
[22] = system: Acinetobacter calcoaceticus; experiment: Antibacterial activity against Acinetobacter calcoaceticus ATCC 19606 after 18 to 24 hrs by two-fold serial dilution method; type: functional; in short: as §2
[23] = system: Stenotrophomonas maltophilia; experiment: Antibacterial activity against Stenotrophomonas maltophilia ATCC 13636 after 18 to 24 hrs by two-fold serial dilution method; type: functional; in short: as §2
[24] = system: Klebsiella aerogenes; experiment: Antibacterial activity against Enterobacter aerogenes ATCC 13048 after 18 to 24 hrs by two-fold serial dilution method; type: functional; in short: as §2
[25] = system: Proteus mirabilis; experiment: Antibacterial activity against Proteus mirabilis 13-1 after 18 to 24 hrs by two-fold serial dilution method; type: functional; in short: as §2

Molecule `CO/N=C1\C(=O)N(CCCN2CCN(c3cc4c(cc3F)c(=O)c(C(=O)OCCCN3C(=O)/C(=N/OC)c5cc(C)ccc53)cn4C3CC3)CC2)c2ccc(C)cc21` has an MIC90 [1] of 16 µg/mL (≈ 20.2 µM), an MIC90 [2] of 32 µg/mL (≈ 40.4 µM) and an MIC90 [3] of 32 µg/mL (≈ 40.4 µM). It also gave an MIC90 [4] of 16 µg/mL (≈ 20.2 µM), an MIC90 [5] of 32 µg/mL (≈ 40.4 µM) and an MIC90 [6] of 32 µg/mL (≈ 40.4 µM). The MIC90 [7] was 16 µg/mL (≈ 20.2 µM), the MIC90 [8] was 16 µg/mL (≈ 20.2 µM) and the MIC90 [9] was > 128 µg/mL. For the same molecule, the MIC90 [10] was 25 µg/mL (≈ 31.6 µM), the MIC90 [11] was 64 µg/mL (≈ 80.8 µM) and the MIC90 [12] was 128 µg/mL (≈ 162 µM). It also gave an MIC90 [13] of 32 µg/mL (≈ 40.4 µM), an MIC90 [14] of 32 µg/mL (≈ 40.4 µM) and an MIC90 [15] of 128 µg/mL (≈ 162 µM). The MIC90 [16] was 32 µg/mL (≈ 40.4 µM), the MIC90 [17] was 8 µg/mL (≈ 10.1 µM) and the MIC90 [18] was 32 µg/mL (≈ 40.4 µM). For the same molecule, the CC50 at 72 h [19] was 16 µg/mL (≈ 20.2 µM), the MIC90 [20] was 32 µg/mL (≈ 40.4 µM) and the MIC90 [21] was 64 µg/mL (≈ 80.8 µM). The MIC90 [22] was 64 µg/mL (≈ 80.8 µM), the MIC90 [23] was 64 µg/mL (≈ 80.8 µM) and the MIC90 [24] was 32 µg/mL (≈ 40.4 µM). It also gave an MIC90 [25] of 64 µg/mL (≈ 80.8 µM).
With `CCO/N=C1\C(=O)N(CCCN2CCN(c3cc4c(cc3F)c(=O)c(C(=O)O)cn4C3CC3)CC2)c2ccccc21` the MIC90 [1] was ≤ 0.03 µg/mL, the MIC90 [2] was ≤ 0.03 µg/mL and the MIC90 [3] was ≤ 0.03 µg/mL. For the same molecule, the MIC90 [4] was 0.03 µg/mL (≈ 0.0534 µM), the MIC90 [5] was 0.25 µg/mL (≈ 0.445 µM) and the MIC90 [6] was ≤ 0.03 µg/mL. For the same molecule, the MIC90 [7] was 0.25 µg/mL (≈ 0.445 µM), the MIC90 [8] was 0.06 µg/mL (≈ 0.107 µM) and the MIC90 [9] was 32 µg/mL (≈ 57 µM). It also gave an MIC90 [10] of 0.78 µg/mL (≈ 1.39 µM), an MIC90 [11] of 2 µg/mL (≈ 3.56 µM) and an MIC90 [12] of 8 µg/mL (≈ 14.2 µM). For the same molecule, the MIC90 [13] was 0.125 µg/mL (≈ 0.223 µM), the MIC90 [14] was 0.25 µg/mL (≈ 0.445 µM) and the MIC90 [15] was 1 µg/mL (≈ 1.78 µM). For the same molecule, the MIC90 [16] was 1 µg/mL (≈ 1.78 µM), the MIC90 [17] was ≤ 0.03 µg/mL and the MIC90 [18] was 0.5 µg/mL (≈ 0.89 µM). It also gave a CC50 at 72 h [19] of 64 µg/mL (≈ 114 µM), an MIC90 [20] of 1 µg/mL (≈ 1.78 µM) and an MIC90 [21] of 0.03 µg/mL (≈ 0.0534 µM). The MIC90 [22] was 1 µg/mL (≈ 1.78 µM), the MIC90 [23] was 0.125 µg/mL (≈ 0.223 µM) and the MIC90 [24] was ≤ 0.03 µg/mL. For the same molecule, the MIC90 [25] was ≤ 0.03 µg/mL.
Molecule `O=C1C(=O)N(CCCOC(=O)c2cn(C3CC3)c3cc(N4CCN(CCCN5C(=O)C(=O)c6ccccc65)CC4)c(F)cc3c2=O)c2ccccc21` has an MIC90 [1] of 16 µg/mL (≈ 22.7 µM), an MIC90 [2] of 128 µg/mL (≈ 181 µM) and an MIC90 [3] of 64 µg/mL (≈ 90.7 µM). For the same molecule, the MIC90 [4] was 64 µg/mL (≈ 90.7 µM), the MIC90 [5] was > 128 µg/mL and the MIC90 [6] was 64 µg/mL (≈ 90.7 µM). For the same molecule, the MIC90 [7] was 64 µg/mL (≈ 90.7 µM), the MIC90 [8] was 128 µg/mL (≈ 181 µM) and the MIC90 [9] was > 128 µg/mL. The MIC90 [10] was 12.5 µg/mL (≈ 17.7 µM), the MIC90 [11] was > 128 µg/mL and the MIC90 [12] was > 128 µg/mL. For the same molecule, the MIC90 [13] was 32 µg/mL (≈ 45.3 µM), the MIC90 [14] was 128 µg/mL (≈ 181 µM) and the MIC90 [15] was > 128 µg/mL. The MIC90 [16] was > 128 µg/mL, the MIC90 [17] was 4 µg/mL (≈ 5.67 µM) and the MIC90 [18] was 64 µg/mL (≈ 90.7 µM). The CC50 at 72 h [19] was 32 µg/mL (≈ 45.3 µM), the MIC90 [20] was 64 µg/mL (≈ 90.7 µM) and the MIC90 [21] was 64 µg/mL (≈ 90.7 µM). The MIC90 [22] was 128 µg/mL (≈ 181 µM), the MIC90 [23] was > 128 µg/mL and the MIC90 [24] was 64 µg/mL (≈ 90.7 µM). For the same molecule, the MIC90 [25] was 64 µg/mL (≈ 90.7 µM).
Molecule `NNC(=O)c1ccncc1` [ISONIAZID] has an MIC90 [10] of 0.05 µg/mL (≈ 0.365 µM).
With `C[C@H]1COc2c(N3CCN(C)CC3)c(F)cc3c(=O)c(C(=O)O)cn1c23.C[C@H]1COc2c(N3CCN(C)CC3)c(F)cc3c(=O)c(C(=O)O)cn1c23.O` [LEVOFLOXACIN] the MIC90 [1] was ≤ 0.03 µg/mL, the MIC90 [2] was ≤ 0.03 µg/mL and the MIC90 [3] was ≤ 0.03 µg/mL. The MIC90 [4] was ≤ 0.03 µg/mL, the MIC90 [5] was 0.125 µg/mL and the MIC90 [6] was ≤ 0.03 µg/mL. For the same molecule, the MIC90 [7] was 0.125 µg/mL, the MIC90 [8] was ≤ 0.03 µg/mL and the MIC90 [9] was 64 µg/mL. For the same molecule, the MIC90 [11] was 4 µg/mL, the MIC90 [12] was 16 µg/mL and the MIC90 [13] was 0.125 µg/mL. For the same molecule, the MIC90 [14] was 0.125 µg/mL, the MIC90 [15] was 1 µg/mL and the MIC90 [16] was 2 µg/mL. The MIC90 [17] was ≤ 0.03 µg/mL, the MIC90 [18] was 0.5 µg/mL and the MIC90 [20] was 1 µg/mL. For the same molecule, the MIC90 [21] was ≤ 0.03 µg/mL, the MIC90 [22] was 0.125 µg/mL and the MIC90 [23] was 1 µg/mL. For the same molecule, the MIC90 [24] was 0.06 µg/mL and the MIC90 [25] was ≤ 0.03 µg/mL.
For `CO[C@H]1/C=C/O[C@@]2(C)Oc3c(C)c(O)c4c(O)c(c(/C=N/N5CCN(C)CC5)c(O)c4c3C2=O)NC(=O)/C(C)=C\C=C\[C@H](C)[C@H](O)[C@@H](C)[C@@H](O)[C@@H](C)[C@H](OC(C)=O)[C@@H]1C` [RIFAMPIN], the MIC90 [10] was 0.39 µg/mL (≈ 0.474 µM).
